# Screening data deposited in PubChem BioAssay by several laboratories.
# The entries come from a sample that favours hits as a whole.
# UPR CHOP act: activators of apoptotic arm of unfolded protein response (CHOP); CHO-CHOP luciferase reporter, UPR activation, luminescence; percent of tunicamycin response over DMSO baseline; 0.34% of 330,000 active; activation, % at 10 µM;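 active = at 10 µM dose, activation of 40% or more, normalized to positive control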;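 note: 100% = tunicamycin at 10 µg/mL and 0% = DMSO alone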
#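 assay system = CHO CHOP reporter cells | amount = 500 CHO-CHOP cells per well | buffer or medium = F12 with 10% FBS | incubation = 16-18 h cell attachment, then 6 h compound exposure, 37 °C | detection = luminescence read with Steady-Glo | read-out = percent activation relative to tunicamycin control | controls = tunicamycin high control, DMSO low control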
# GAA850 FXN act: activators of GAA850 frataxin (FXN) promoter; activation, % at 6 µM; HEK293 lucGAA850 FXN promoter luciferase reporter, 24 h; percent of 10 µM SAHA response; 0.56% of 360,000 active;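 active = activation above the average of all compounds screened plus 3 SD, cutoff fixed separately per campaign, cut at about 7.5% in these data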;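 note: 0% = DMSO wells and 100% = 10 µM SAHA wells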
# CHOP inh: CHOP inhibition in unfolded protein response. 3.8% of 220,000 active. CHO-K1 CHOP-promoter luciferase, tunicamycin-induced, 15-18 h. AID 2732. inhibition, % at 10 µM;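 active = compounds that reduced the stress-induced luciferase reporter signal by more than about 70% of percent inhibition, limit read from the data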;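 note: 0% = tunicamycin plus vehicle and 100% = wells without tunicamycin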
# XBP1 UPR activ: adaptive UPR (XBP1) activation; CHO-XBP1 luciferase reporter, IRE1-XBP1 UPR activation, luminescence; percent of tunicamycin response, DMSO as zero; activation, % at 20 µM; 0.33% of 330,000 active;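 active = versus positive control, 20 µM dose yields 30% or more activation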;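 note: 100% = tunicamycin at 10 µg/mL and 0% = DMSO only wells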
#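 Material: CHO-XBP1 cells stably carrying IRE1-XBP1-driven luciferase reporter | Medium: F12 with 10% serum | Compound dosing: 20 µM single concentration, DMSO 1% | Incubation: Overnight seeding at 37 °C, 6 h compound treatment at 37 °C | Detection: Steady-Glo luminescence read | Read-out basis: % activation of reporter signal versus tunicamycin and DMSO controls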
# * = called active by the depositor; . = no result given.
SMILES,UPR CHOP act,GAA850 FXN act,CHOP inh,XBP1 UPR activ
COc1ccc(CC(=O)Nc2cccc(-c3nnc(-c4ccco4)o3)c2)cc1,0,-1,59,1
COc1cc(C=C(c2nc3ccccc3s2)c2nc3ccccc3s2)ccc1O,2,1,74*,1
CSc1ccc(CNC(=O)C2CCC(=O)N(CCc3ccc(Cl)cc3)C2)cc1 (centres undefined),.,-3,.,.
O=C1[C@H]2[C@@H](c3ccc(F)cc3)N3C(=O)N(c4ccc(Br)cc4)C(=O)[C@@]3(Cc3ccc(Cl)cc3)[C@H]2C(=O)N1C1CCCCC1,4,9.5*,.,0
COc1ccc(OC)c(NC(=O)c2cc3n(n2)C(C(F)(F)F)CC(c2ccc4c(c2)OCO4)N3)c1 (centres undefined),0,-2,.,-1
CCc1ccc(N(C(=O)c2snc(C(N)=O)c2N)C(C(=O)NCCC(C)C)c2c[nH]c3ccccc23)cc1 (centres undefined),10,6,86*,-3
CCN1CCN(c2ccc(N3CCN(C(=O)c4ccc(Br)o4)CC3)nn2)CC1,0,2,.,-2
Cc1cc(N/N=C/c2ccccc2O)nc(-c2ccccc2O)n1,4,0,75*,4
Cc1ccc(C(=O)c2no[n+]([O-])c2C(=O)c2ccc(C)cc2)cc1,36,0,82*,-6
CCC(=O)N1CCC1(C)C(=O)Nc1cccc2cccnc12 (centres undefined),.,-1,.,.
Cc1ccc(N2CCN(c3ccc(C)cc3)C2c2cccnc2)cc1,1,3,76*,-3
O=S(=O)(c1ccc(S(=O)(=O)N2CCN(C/C=C/c3ccccc3)CC2)cc1)N1CCCC1,-3,3,87*,-2
O=C(O)c1ccccc1NC(c1ccccc1)c1ccc2cccnc2c1O (centres undefined),.,-1,.,.
CCOP(=O)(OCC)c1nc(-c2ccc(Cl)cc2)oc1NCc1ccccc1,-2,-2,92*,-3
CC(C)NC(=O)C1(C)CCN1C(=O)c1ccc2c(c1)OCO2 (centres undefined),.,-1,.,.
Cc1cc(OC(C)C)c2c(-c3ccccc3)cc(=O)oc2c1,-1,2,79*,0
CC(C)(C)C(=O)Nc1ccc(C(=O)OC2CCCCC2)cc1,7,10*,30,3
COc1ccc(Cn2c(=O)[nH]c3cc(C(=O)N4CCN(Cc5ccccc5)CC4)ccc3c2=O)cc1,-3,-2,72*,-3
CCC(CO)Nc1ccn2nc(-c3cccc(Cl)c3)cc2n1 (centres undefined),.,3,.,.
O=C(NC1CCCCC1)C(c1ccc(F)cc1)N(CCN1CCOCC1)C(=O)c1ccc(-c2ccccc2)[nH]1 (centres undefined),3,-4,73*,-5
COc1ccc(Cl)cc1NC(=O)CN(C)C1CCCCC1,-1,0,76*,2
Cc1nc2ccccc2c2oc(C(=O)NCC3COc4ccccc4O3)cc12 (centres undefined),-1,2,73*,0
CCOC(=O)C1CCCN(C(=O)Cc2ccc(OC)c(OC)c2)CC1 (centres undefined),.,1,.,.
COc1cccc(CNc2nc3cc(-c4ccc(OC)cc4C)sc3c(=O)n2C)c1,.,0,.,.
CCn1cc(CN2CCc3c([nH]c4ccccc34)C2c2ccc(F)c(OC)c2)c(C)n1 (centres undefined),-1,-3,70*,-3
SMILES,UPR CHOP act,GAA850 FXN act,CHOP inh,XBP1 UPR activ
O=C1c2ccccc2C(=O)C1c1ccnc2ccccc12,-7,2,83*,-5
CCOc1ccccc1/C=N/n1c(C2CCCCC2)n[nH]c1=S,-3,2,.,2
O=C(Nc1ccc(Cl)cc1)Nc1cc([N+](=O)[O-])ccc1F,2,1,71*,5
CCOc1ccc(N=Nc2c(=O)[nH]n3c(=O)c4c([nH]c23)CCCC4)cc1,-1,1,87*,-3
O=[N+]([O-])c1ccc(O)c2ncccc12,6,-4,87*,6
NC(=O)c1cccc(-c2ccnc3c2CC(C(=O)Nc2ccc(Cl)cc2)O3)c1 (centres undefined),.,-4,.,.
COC(=O)C[C@@H]1C[C@@H]2c3cc(NS(=O)(=O)c4ccc(F)cc4)ccc3O[C@@H]2[C@@H](CO)O1,.,3,.,.
CCc1nc2ccc(C(=O)NCC3CCCCC3)cn2c1N(C)C(=O)c1cccc(OC)c1,.,-2,.,.
O=C(CSc1nc2ccccc2c(=O)n1CCCO)NCc1ccccc1,-1,2,-7,-4
COc1ccccc1CNC(=O)C1(C)CCN1C(=O)C1(c2ccccc2)CC1 (centres undefined),.,0,.,.
O=C(NCc1ccco1)c1cc2cc3ccc(Cl)cc3nc2o1,4,1,80*,0
CC(C)(C)N/N=C1\CC(c2ccccc2)Oc2ccccc21 (centres undefined),1,4,73*,1
c1csc(-c2ccc3nncn3c2)c1,.,2,.,.
CCCCCCCCCCCCCCCC[n+]1ccccc1,.,-8,.,.
COc1ccccc1NC(=O)CN(c1ccc(C23CC4CC(CC(C4)C2)C3)cc1)S(C)(=O)=O,20,9.4*,50,13
CCCCCc1cc(=O)oc2c(C(CCN3CCCC3)c3ccc(N(C)C)cc3)c(OC)cc(OC)c12 (centres undefined),4,-2,43,10
Cc1cc(C)cc(C(=O)O/N=C(\N)c2ccc(Br)cc2)c1,5,-3,72*,0
CC(=O)Nc1ccc(NC(=O)C/C(C)=N/NC(=O)C(=O)Nc2ccc(C)c(Cl)c2)cc1,2,0,87*,-5
Cn1cccc1C(=O)OCC(=O)Nc1ccc2c(c1)OCO2,7,0,-13,1
Cc1ccccc1Nc1c([N+](=O)[O-])ccc2c1=NC1(CCCCC1)N=2,1,-1,76*,0
CC/C(=N/Nc1cccc(Cl)c1)c1cnnc(SC)n1,-1,4,-5,-2
CCn1cc(C(=O)O)c(=O)c2cc(F)c(N/N=C/c3ccccc3)cc21,1,0,103*,0
O=C(c1cccs1)N1C[C@@H](n2cc(C3CC3)nn2)[C@H](O)C[C@@H]1c1ccc(Cl)cc1,.,1,.,.
CC(=O)c1sc(N/N=C\c2cccc(Br)c2)nc1C,3,-1,81*,-1
O=c1cc2c(nn1Cc1cccc(Cl)c1)-c1ccccc1CC2,2,0,95*,2
SMILES,UPR CHOP act,GAA850 FXN act,CHOP inh,XBP1 UPR activ
COC(=O)N=Nc1c(O)n(Cc2ccccc2)c2ccccc12,2,3,7,0
COc1cc(NS(=O)(=O)c2ccc(NC(=S)NC(=O)/C=C/c3ccc(OC)c(OC)c3)cc2)ncn1,2,1,79*,0
O=C(COC(=O)c1cc(-c2ccc(Cl)s2)nc2ccccc12)NCc1ccco1,1,0,81*,-4
O=S(=O)(N/N=C1/CC(c2ccccc2)Oc2ccccc21)c1ccccc1 (centres undefined),.,0,.,.
COc1ccc(C(C(=O)NC2CCCCC2)N(Cc2cccs2)C(=O)Cc2c[nH]c3ccccc23)cc1OC (centres undefined),1,-5,43,6
COc1ccc(NC(=O)Nc2ccc3c(c2)C(=O)N([C@H](C)CO)C[C@@H](C)[C@@H](CN(C)C(=O)C2CCCCC2)OCCCC[C@H](C)O3)cc1,.,-1,.,.
CCN1C(=O)/C(=C\c2ccc(F)cc2)N=C1SCC(=O)NCc1ccco1,6,-4,13,-2
